Test results reported in ChEMBL document CHEMBL1129426, “5-Lipoxygenase inhibitors: synthesis and structure-activity relationships of a series of 1-aryl-2H,4H-tetrahydro-1,2,4-triazin-3-ones” (J Med Chem, 1996).
Calls of active or inactive are those of the source. No cut-off for these calls is given here.

Experiments:
[1] = target: T1, Polyunsaturated fatty acid 5-lipoxygenase (Rattus norvegicus, UniProt P12527); experiment: Inhibition of 5-lipoxygenase catalysis in rat basophilic leukemia (RBL) cells by measuring 5-HETE product formation; type: cell-based, RBL-1
T1 sequence (P12527 whole entry): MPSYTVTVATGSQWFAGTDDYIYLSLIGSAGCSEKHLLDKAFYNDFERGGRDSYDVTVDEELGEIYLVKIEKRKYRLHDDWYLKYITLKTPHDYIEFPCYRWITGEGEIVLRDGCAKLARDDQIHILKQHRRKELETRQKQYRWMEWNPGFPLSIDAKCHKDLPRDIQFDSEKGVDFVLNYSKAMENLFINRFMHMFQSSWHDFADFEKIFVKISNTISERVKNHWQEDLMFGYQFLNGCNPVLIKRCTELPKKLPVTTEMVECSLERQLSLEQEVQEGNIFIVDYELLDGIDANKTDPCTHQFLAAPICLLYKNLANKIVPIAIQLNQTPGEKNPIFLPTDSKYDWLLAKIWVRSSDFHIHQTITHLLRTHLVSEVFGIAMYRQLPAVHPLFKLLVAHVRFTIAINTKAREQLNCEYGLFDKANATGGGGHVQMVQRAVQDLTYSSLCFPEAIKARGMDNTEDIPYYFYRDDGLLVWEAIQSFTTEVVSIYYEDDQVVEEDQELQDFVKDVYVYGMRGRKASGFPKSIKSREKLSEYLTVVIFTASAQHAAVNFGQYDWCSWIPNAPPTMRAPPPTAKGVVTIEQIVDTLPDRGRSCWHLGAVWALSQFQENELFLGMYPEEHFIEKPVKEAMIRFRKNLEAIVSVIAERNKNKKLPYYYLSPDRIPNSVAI
Procedure, shortened: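 Crude 20000g supernatant from sonicated rat basophilic leukemia cells used as 5-LO source; 5-HETE product formation measured.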

[2] = Plasma Tmax in rat (PO dose); type: ADME, organism-based
Procedure, shortened: (§1)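 Rats dosed by oral gavage at 200 µmol/kg. Tail-vein blood drawn at about 1 h intervals; plasma analysed by HPLC. Mean of data from two animals.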

[3] = target: T2, Polyunsaturated fatty acid 5-lipoxygenase (Homo sapiens, UniProt P09917); experiment: In vitro 5-lipoxygenase inhibitory activity against calcium ionophore (A23187) induced LTB4 formation in human whole blood.
T2 sequence (P09917 whole entry): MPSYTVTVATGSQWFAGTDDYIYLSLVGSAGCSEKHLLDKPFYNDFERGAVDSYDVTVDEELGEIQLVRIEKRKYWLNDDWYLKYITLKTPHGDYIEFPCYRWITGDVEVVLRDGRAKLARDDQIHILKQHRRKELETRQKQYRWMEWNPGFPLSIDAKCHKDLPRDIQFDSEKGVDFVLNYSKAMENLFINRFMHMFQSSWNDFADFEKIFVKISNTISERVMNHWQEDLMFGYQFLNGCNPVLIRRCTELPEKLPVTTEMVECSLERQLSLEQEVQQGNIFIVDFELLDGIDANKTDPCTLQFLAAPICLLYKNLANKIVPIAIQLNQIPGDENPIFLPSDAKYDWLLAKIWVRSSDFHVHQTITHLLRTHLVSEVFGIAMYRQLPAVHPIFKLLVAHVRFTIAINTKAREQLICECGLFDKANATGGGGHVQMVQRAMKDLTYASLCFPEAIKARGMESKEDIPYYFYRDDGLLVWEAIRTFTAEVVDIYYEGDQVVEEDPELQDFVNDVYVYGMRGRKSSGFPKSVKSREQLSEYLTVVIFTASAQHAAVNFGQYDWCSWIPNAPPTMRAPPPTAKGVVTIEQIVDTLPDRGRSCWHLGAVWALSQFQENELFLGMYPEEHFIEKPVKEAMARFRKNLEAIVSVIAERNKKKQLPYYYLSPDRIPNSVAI

[4] = Plasma Cmax in rat (PO dose); type: ADME, organism-based; design: route oral; procedure, shortened: as §1
[5] = tested on: Rattus norvegicus; experiment: In vivo inhibition of rat anaphylaxis LTE4 leukotriene formation from peritoneal fluids, 1 hr after an oral dose of 200 uM/kg; type: functional
Procedure, shortened: (§2)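 Rats given 200 µmol/kg orally 1 h before antibody-antigen challenge inducing peritoneal leukotriene biosynthesis; LTE4 in peritoneal fluid measured. Mean of eight rats; percent inhibition versus control group mean; significance by one-way ANOVA with Tukey's multiple comparison.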

[6] = tested on: Rattus norvegicus; experiment: In vivo inhibition of rat anaphylaxis leukotriene formation from peritoneal fluids, 1 hr after an oral dose of 200 uM/Kg; Not significant; type: functional, organism-based; procedure, shortened: as §2
[7] = tested on: Rattus norvegicus; experiment: In vivo inhibition of rat anaphylaxis leukotriene formation from peritoneal fluids, 1 hr after an oral dose of 200 uM/Kg; type: functional; procedure, shortened: as §2

SMILES	IC50 [1]	Tmax [2]	IC50 [3]	Cmax [4]	Inhibition [5]	ED50 [6]	ED50 [7]
CON1C(=O)NN(c2ccccc2)CC1C (configuration not stated)	22 µM						
CC1CN(c2cccc(-c3cccs3)c2)NC(=O)N1 (configuration not stated)	2.8 µM	4 h	5.5 µM	1 µM			
O=C1NCCN(c2cccc(-c3ccccn3)n2)N1	6 µM		> 50 µM				
O=C1NCCN(c2cccc(F)c2)N1		1 h		108 µM	38%		
CC1CN(c2cccc(F)c2)NC(=O)N1 (configuration not stated)	6.3 µM	7.2 h	1.8 µM	70.2 µM	60%		
O=C1NCCN(c2cc(F)cc(F)c2)N1	8.9 µM	2 h	4.6 µM	64 µM	59%		
CC1CN(c2cccc(F)n2)NC(=O)N1 (configuration not stated)	6.6 µM		6 µM				
O=C1NCCN(c2cccc(-c3ccncc3)c2)N1	30 µM						
O=C1NCCN(c2cccc(OCc3ccccc3)c2)N1	1.1 µM	1 h	0.2 µM	2.5 µM	14%		
Cc1ccc(N2CCNC(=O)N2)cc1	300 µM	1.1 h		105 µM			
O=C1NCCN(c2cccc([N+](=O)[O-])c2)N1	49 µM	2 h		62 µM			
COCCOCC1CN(c2ccccc2)NC(=O)N1 (configuration not stated)	14 µM		24 µM				
CC1CN(c2cccc(Cl)c2)NC(=O)N1 (configuration not stated)	2.7 µM	4 h	2.7 µM	31 µM	40%		
Cc1ccccc1N1CCNC(=O)N1	386 µM	2.1 h		78 µM		inactive	
O=C1NCCN(c2ccccn2)N1		1 h	8.6 µM	184 µM			8 mg/kg
O=C1NCCN(c2cccnc2)N1	32 µM						
O=C1NCCN(c2nc3ccccc3s2)N1	32 µM	2 h		123 µM			
Cc1cccc(N2CCNC(=O)N2)c1		1.1 h	2 µM	98 µM			18 mg/kg
Cc1cccc(N2CC(C)NC(=O)N2)c1 (configuration not stated)	1.3 µM	2.2 h		44 µM	43%		
CC1(C)CN(c2ccccc2)NC(=O)N1	6.8 µM	2.2 h		20 µM		inactive	

SMILES	IC50 [1]	Tmax [2]	IC50 [3]	Cmax [4]	Inhibition [5]	ED50 [6]	ED50 [7]
Cc1cccc(N2CCNC(=O)N2)n1	5.5 µM	1 h	7.9 µM	99 µM			17 mg/kg
CC1CN(c2cccc(Cl)c2)NC(=O)N1O (configuration not stated)			3.6 µM				
Nc1cccc(N2CCNC(=O)N2)c1	178 µM	1.1 h		95 µM			
O=C1NC(Oc2ccc(F)cc2)CN(c2ccccc2)N1 (configuration not stated)			2.6 µM			inactive	
CN1CCN(c2ccccc2)NC1=O	32 µM						
CCC1CN(c2ccccc2)NC(=O)N1 (configuration not stated)		1.2 h	3.8 µM	59 µM			24 mg/kg
O=C1NCCN(c2cccc(O)c2)N1	32 µM						
O=C1NCCN(c2cccc(C(F)(F)F)c2)N1		4.1 h		24 µM	40%		
O=C1NCCN(c2ccnc3cc(Cl)ccc23)N1	32 µM	4 h		85 µM			
CCN1CCN(c2ccccc2)NC1=O	32 µM						
O=C1NCCN(c2cccc(Br)n2)N1	3.5 µM	1 h	4.6 µM	79 µM			41 mg/kg
O=C1NCCN(c2nc3ccccc3o2)N1	32 µM						
CC1CN(c2cccc(Cl)n2)NC(=O)N1 (configuration not stated)	3.5 µM	2 h	1.6 µM	48 µM		inactive	
O=C1NN(c2ccccc2)CCN1Cc1ccccc1	8.3 µM						
O=C1NCCN(c2cccc(-c3cccs3)c2)N1	2.1 µM	1 h	8.8 µM	3 µM			
O=C1NCCN(c2cnc3ccccc3c2)N1	32 µM	1 h		58 µM			
Cc1cccc(N2CC(C)N(O)C(=O)N2)c1 (configuration not stated)	8.4 µM		4.8 µM				
CC1CN(c2ccccc2)NC(=O)N1 (configuration not stated)	11 µM	2 h	5.8 µM	141 µM			13 mg/kg
CC(C)C1CN(c2ccccc2)NC(=O)N1 (configuration not stated)	6.8 µM	2 h	20 µM	48 µM			59 mg/kg
CC1CN(c2cccc(Br)n2)NC(=O)N1 (configuration not stated)		2 h	3.1 µM	21 µM	57%		

SMILES	IC50 [1]	Tmax [2]	IC50 [3]	Cmax [4]	Inhibition [5]	ED50 [6]	ED50 [7]
CSc1cccc(N2CCNC(=O)N2)c1		1 h	2.2 µM	26 µM	73%		
CCc1cccc(N2CCNC(=O)N2)c1		1.1 h		32 µM			24 mg/kg
CC1CN(c2cccc(Br)c2)NC(=O)N1 (configuration not stated)	2.6 µM	7.2 h	5.2 µM	26 µM	54%		
CC1CN(c2cccc(-c3ccco3)c2)NC(=O)N1 (configuration not stated)	4.8 µM	1 h	8.4 µM	7 µM		inactive	
CCCCC1CN(c2ccccc2)NC(=O)N1 (configuration not stated)	1.5 µM	1 h		8 µM	42%		
Cc1cc(C)cc(N2CCNC(=O)N2)c1		4 h		20 µM	46%		
COc1cccc(N2CCNC(=O)N2)c1	47 µM	1.2 h		72 µM	44%		
O=C1NCCN(c2cccc(F)n2)N1	9.1 µM		3 µM				
COc1cccc(N2CCNC(=O)N2)n1	9.5 µM	1 h	3.5 µM	101 µM	26%		
O=C1NC(Oc2ccccc2)CN(c2ccccc2)N1 (configuration not stated)			2.6 µM			inactive	
CC1CN(c2ccccc2)NC(=O)N1O (configuration not stated)	6 µM		13 µM				
COc1cccc(N2CC(C)NC(=O)N2)n1 (configuration not stated)	5.5 µM	1 h	7.1 µM	85 µM			
O=C1NCCN(c2cccc(-c3cccs3)n2)N1	8.2 µM		37 µM				
O=C1NCCN(c2cccc(Cl)c2)N1	5.3 µM	2 h	2.1 µM	59 µM			18 mg/kg
O=C1NCCN(c2cccc(-c3ccccn3)c2)N1	30 µM						
O=C1NCCN(c2cccc(Br)c2)N1		4.2 h		35 µM	46%		
O=C1NCCN(c2ccncc2)N1	32 µM						
Cc1cccc(N2CC(C)NC(=O)N2)n1 (configuration not stated)	3.8 µM	1 h	1.7 µM	125 µM			
O=C1NCCN(c2cccc(Cl)n2)N1	5.6 µM	2 h	4.8 µM	122 µM			16 mg/kg
O=C1NCCN(c2cccc(-c3ccsc3)c2)N1	4.9 µM	1 h	5.3 µM	2 µM			
